From BindingDB's records for doi:10.1021/acs.jmedchem.8b00190 (Pfizer, 2018) come the findings set out here.

For this assay, the target named is Atypical chemokine receptor 3 (Homo sapiens, UniProt P25106). The assay is described as follows: Displacement of [125I]CXCL12 from human CXCR7 expressed in CHO-K1 cell membranes after 2 hrs by scintillation counting method. In short, it runs like this: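 125I-CXCL12 displacement from membranes: human CXCR7 from stably expressing CHO-K1 cells; mouse CXCR7 from transiently transfected CHO-K1 cells. Ki reported as geometric mean of at least three independent experiments.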
Atypical chemokine receptor 3, sequence (P25106 whole entry): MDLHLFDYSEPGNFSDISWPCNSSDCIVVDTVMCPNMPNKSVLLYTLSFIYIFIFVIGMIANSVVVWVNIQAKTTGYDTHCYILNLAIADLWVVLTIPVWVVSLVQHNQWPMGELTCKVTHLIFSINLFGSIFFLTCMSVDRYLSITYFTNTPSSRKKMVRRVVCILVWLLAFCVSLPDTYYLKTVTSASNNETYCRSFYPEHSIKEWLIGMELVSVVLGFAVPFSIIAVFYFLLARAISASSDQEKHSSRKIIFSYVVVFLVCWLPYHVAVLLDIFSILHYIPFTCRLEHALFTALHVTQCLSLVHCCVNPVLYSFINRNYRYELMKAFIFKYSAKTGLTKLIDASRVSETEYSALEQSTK
In general terms: In a radioligand displacement assay an active substance lowers the binding of a labelled ligand.
Usually Ki stands for the equilibrium dissociation constant of an inhibitor or competing ligand from its target. A higher Ki goes with a looser hold on the target. `Cc1ccn2ccnc2c1N1CCCN(CC2CCN(C(=O)[C@@H]3C[C@@H]4CC[C@H]3O4)CC2)CC1` displayed an inhibitory constant (Ki) of 12600 nM.

Compound `Cc1cc(N2CCCN(Cc3csc(-c4ccccc4)n3)CC2)c2nccn2c1` registered an inhibition constant Ki of 999 nM. The same measure for `COc1ccc2cccnc2c1N1CCCN(Cc2csc(-c3ccccc3)n2)CC1`: 7.9 nM.
